Tests used:
[1] = molecular target: Centromere-associated protein E (Mus musculus, UniProt Q6RT24); assay: Binding affinity to wild-type mouse CENP-E assessed as inhibition constant
[2] = molecular target: Centromere-associated protein E (Homo sapiens, UniProt Q02224); assay: Uncompetitive binding affinity to C-terminal 6-his-tagged CENP-E (2 to 340 residues)(unknown origin) expressed in Escherichia coli BL21(DE3) assessed as apparent inhibition constant in presence of ATP; conditions: read-out: Ki(app)
Sequence of Centromere-associated protein E (Homo sapiens, UniProt Q02224) (Q02224 whole entry, the tested form may be a part): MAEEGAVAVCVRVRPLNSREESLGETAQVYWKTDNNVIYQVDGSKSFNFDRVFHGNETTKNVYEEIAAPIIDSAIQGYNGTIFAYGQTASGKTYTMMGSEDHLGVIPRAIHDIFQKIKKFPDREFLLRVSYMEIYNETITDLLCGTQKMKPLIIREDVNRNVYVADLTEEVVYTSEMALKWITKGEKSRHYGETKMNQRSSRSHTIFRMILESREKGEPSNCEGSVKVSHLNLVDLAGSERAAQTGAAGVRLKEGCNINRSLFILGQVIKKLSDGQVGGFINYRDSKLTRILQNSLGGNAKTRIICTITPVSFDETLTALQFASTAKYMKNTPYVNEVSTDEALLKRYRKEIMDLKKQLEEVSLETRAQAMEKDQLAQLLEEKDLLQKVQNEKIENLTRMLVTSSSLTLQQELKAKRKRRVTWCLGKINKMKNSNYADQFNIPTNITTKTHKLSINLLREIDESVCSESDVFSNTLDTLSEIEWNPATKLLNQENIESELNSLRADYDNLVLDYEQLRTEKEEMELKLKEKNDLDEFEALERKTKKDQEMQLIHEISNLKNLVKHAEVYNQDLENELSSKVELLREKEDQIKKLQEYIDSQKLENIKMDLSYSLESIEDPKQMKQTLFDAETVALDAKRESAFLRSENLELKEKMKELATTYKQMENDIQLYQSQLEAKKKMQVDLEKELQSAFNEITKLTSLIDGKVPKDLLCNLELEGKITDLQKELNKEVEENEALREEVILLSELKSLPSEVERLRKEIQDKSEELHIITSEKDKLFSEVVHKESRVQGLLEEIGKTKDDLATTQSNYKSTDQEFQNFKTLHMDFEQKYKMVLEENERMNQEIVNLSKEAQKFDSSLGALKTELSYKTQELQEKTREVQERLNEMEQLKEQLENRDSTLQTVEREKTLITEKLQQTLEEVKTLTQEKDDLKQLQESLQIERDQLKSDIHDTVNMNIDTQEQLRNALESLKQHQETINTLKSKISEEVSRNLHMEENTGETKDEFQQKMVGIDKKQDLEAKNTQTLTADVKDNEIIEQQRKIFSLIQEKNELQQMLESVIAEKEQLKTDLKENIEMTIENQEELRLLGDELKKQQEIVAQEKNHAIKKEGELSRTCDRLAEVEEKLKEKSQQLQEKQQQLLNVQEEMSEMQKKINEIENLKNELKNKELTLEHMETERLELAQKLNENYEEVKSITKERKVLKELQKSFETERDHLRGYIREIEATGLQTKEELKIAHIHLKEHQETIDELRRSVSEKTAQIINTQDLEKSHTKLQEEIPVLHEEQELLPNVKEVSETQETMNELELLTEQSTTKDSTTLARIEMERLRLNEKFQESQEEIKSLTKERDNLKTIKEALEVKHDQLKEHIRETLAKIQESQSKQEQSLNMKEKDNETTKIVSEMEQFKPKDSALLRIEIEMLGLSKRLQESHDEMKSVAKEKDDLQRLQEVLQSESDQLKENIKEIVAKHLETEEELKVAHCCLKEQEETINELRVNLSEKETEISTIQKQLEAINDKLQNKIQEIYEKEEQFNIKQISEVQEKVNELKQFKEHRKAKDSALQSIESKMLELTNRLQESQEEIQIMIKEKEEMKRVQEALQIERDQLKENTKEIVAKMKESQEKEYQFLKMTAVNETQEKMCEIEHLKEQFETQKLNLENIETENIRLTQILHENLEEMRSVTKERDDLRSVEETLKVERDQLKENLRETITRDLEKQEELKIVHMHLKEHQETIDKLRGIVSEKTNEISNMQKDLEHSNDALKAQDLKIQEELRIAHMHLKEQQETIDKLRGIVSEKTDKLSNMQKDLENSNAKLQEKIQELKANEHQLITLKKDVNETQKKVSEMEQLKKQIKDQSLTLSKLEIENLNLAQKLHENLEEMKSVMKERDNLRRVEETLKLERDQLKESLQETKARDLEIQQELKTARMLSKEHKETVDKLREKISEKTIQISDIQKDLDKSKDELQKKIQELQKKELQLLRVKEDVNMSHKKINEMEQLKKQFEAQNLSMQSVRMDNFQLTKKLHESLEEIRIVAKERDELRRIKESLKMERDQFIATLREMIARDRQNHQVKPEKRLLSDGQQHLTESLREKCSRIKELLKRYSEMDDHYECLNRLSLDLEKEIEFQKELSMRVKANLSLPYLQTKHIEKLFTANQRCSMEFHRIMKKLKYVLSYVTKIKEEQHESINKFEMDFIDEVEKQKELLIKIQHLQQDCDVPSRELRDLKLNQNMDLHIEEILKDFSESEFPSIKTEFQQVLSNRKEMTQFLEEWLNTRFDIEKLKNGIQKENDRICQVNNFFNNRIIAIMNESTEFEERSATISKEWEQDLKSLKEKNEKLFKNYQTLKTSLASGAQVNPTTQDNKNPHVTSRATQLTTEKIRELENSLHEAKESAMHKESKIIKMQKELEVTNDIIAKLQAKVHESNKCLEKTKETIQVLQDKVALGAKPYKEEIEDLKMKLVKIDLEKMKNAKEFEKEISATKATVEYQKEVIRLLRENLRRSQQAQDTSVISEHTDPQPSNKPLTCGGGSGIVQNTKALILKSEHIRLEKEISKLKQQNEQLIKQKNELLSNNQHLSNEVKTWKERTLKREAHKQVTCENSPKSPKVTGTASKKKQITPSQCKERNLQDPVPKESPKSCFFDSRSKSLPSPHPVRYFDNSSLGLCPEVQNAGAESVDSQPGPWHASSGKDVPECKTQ

BE(2)-C = assay: Anticancer activity against human BE2C cells assessed as cell growth inhibition measured after 72 hrs by DAPI staining based analysis; type: functional
Outline: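 Cells were seeded and, after 24 h, DNA content was read as T0. Cells were then exposed to varying drug concentrations for a further 72 h (T72). Fixed cells were DAPI-stained and DNA content measured by automated imaging. T72 values were normalized to T0. GI50 is the concentration giving 50% growth inhibition between T0 and Ymax, obtained by curve fitting.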

DB = assay: Anticancer activity against human DB cells assessed as cell growth inhibition measured after 72 hrs by DAPI staining based analysis; type: functional
Outline: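 Cells seeded, DAPI-stained DNA content of fixed cells read by imaging 24 h after seeding (T0), and again after a further 72 h exposure to a range of drug concentrations (T72). T72 values were normalized to T0. Curve fits gave the concentration producing 50% growth inhibition relative to T0 and Ymax (GI50).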

HMCB cell line [3] = assay: Anticancer activity against human HMCB cells assessed as cell growth inhibition measured after 72 hrs by DAPI staining based analysis; type: functional
K562 = assay: Anticancer activity against human K562 cells assessed as cell growth inhibition measured after 72 hrs by DAPI staining based analysis; type: functional
MIA PaCa-2 = assay: Anticancer activity against human MIA PaCa-2 cells assessed as cell growth inhibition measured after 72 hrs by DAPI staining based analysis; type: functional
NCI/ADR-RES = assay: Anticancer activity against human NCI/ADR-RES cells assessed as cell growth inhibition measured after 72 hrs by DAPI staining based analysis; type: functional
NCI-H295R = assay: Anticancer activity against human NCI-H295R cells assessed as cell growth inhibition measured after 72 hrs by DAPI staining based analysis; type: functional
[4] = Anticancer activity against human NCI-H322T cells assessed as cell growth inhibition measured after 72 hrs by DAPI staining based analysis; type: functional
OV-90 = assay: Anticancer activity against human OV-90 cells assessed as cell growth inhibition measured after 72 hrs by DAPI staining based analysis; type: functional
SK-LMS-1 = assay: Anticancer activity against human SK-LMS-1 cells assessed as cell growth inhibition measured after 72 hrs by DAPI staining based analysis; type: functional
SW780 = assay: Anticancer activity against human SW780 cells assessed as cell growth inhibition measured after 72 hrs by DAPI staining based analysis; type: functional
U2OS = assay: Anticancer activity against human U2OS cells assessed as cell growth inhibition measured after 72 hrs by DAPI staining based analysis; type: functional
A2780 = assay: Anticancer activity against human A2780 cells assessed as cell doubling measured for 72 hrs by DAPI staining based analysis; type: functional
A498 = assay: Anticancer activity against human A498 cells assessed as cell doubling measured for 72 hrs by DAPI staining based analysis; type: functional
AGS = assay: Anticancer activity against human AGS cells assessed as cell doubling measured for 72 hrs by DAPI staining based analysis; type: functional
BPH-1 = assay: Anticancer activity against human BPH-1 cells assessed as cell doubling measured for 72 hrs by DAPI staining based analysis; type: functional
BV-173 = assay: Anticancer activity against human BV-173 cells assessed as cell doubling measured for 72 hrs by DAPI staining based analysis; type: functional
C-4-II = assay: Anticancer activity against human C-4-II cells assessed as cell doubling measured for 72 hrs by DAPI staining based analysis; type: functional
DoTc2-4510 = assay: Anticancer activity against human DoTc2-4510 cells assessed as cell doubling measured for 72 hrs by DAPI staining based analysis; type: functional
HCT-15 = assay: Anticancer activity against human HCT-15 cells assessed as cell doubling measured for 72 hrs by DAPI staining based analysis; type: functional
HMCB cell line [5] = assay: Anticancer activity against human HMCB cells assessed as cell doubling measured for 72 hrs by DAPI staining based analysis; type: functional
HT-1080 = assay: Anticancer activity against human HT-1080 cells assessed as cell doubling measured for 72 hrs by DAPI staining based analysis; type: functional
IGROV-1 = assay: Anticancer activity against human IGROV-1 cells assessed as cell doubling measured for 72 hrs by DAPI staining based analysis; type: functional
[6] = system: KATO III stomach cancer cell line; assay: Anticancer activity against human KATO III stomach cancer cell line cells assessed as cell doubling measured for 72 hrs by DAPI staining based analysis; type: functional
MDA-MB-175-VII = assay: Anticancer activity against human MDA-MB-175-VII cells assessed as cell doubling measured for 72 hrs by DAPI staining based analysis; type: functional
NCI-H2170 = assay: Anticancer activity against human NCI-H2170 cells assessed as cell doubling measured for 72 hrs by DAPI staining based analysis; type: functional
NCI-H630 = assay: Anticancer activity against human NCI-H630 cells assessed as cell doubling measured for 72 hrs by DAPI staining based analysis; type: functional
RPMI-2650 = assay: Anticancer activity against human RPMI-2650 cells assessed as cell doubling measured for 72 hrs by DAPI staining based analysis; type: functional
RXF 393 = assay: Anticancer activity against human RXF 393 cells assessed as cell doubling measured for 72 hrs by DAPI staining based analysis; type: functional
SK-N-DZ = assay: Anticancer activity against human SK-N-DZ cells assessed as cell doubling measured for 72 hrs by DAPI staining based analysis; type: functional
SW1088 = assay: Anticancer activity against human SW1088 cells assessed as cell doubling measured for 72 hrs by DAPI staining based analysis; type: functional
THP-1 = assay: Anticancer activity against human THP-1 cells assessed as cell doubling measured for 72 hrs by DAPI staining based analysis; type: functional
UACC-62 = assay: Anticancer activity against human UACC-62 cells assessed as cell doubling measured for 72 hrs by DAPI staining based analysis; type: functional
HCT-116 = assay: Antitumor activity against human HCT-116 cells in xenograft model assessed as difference between median time to endpoint time of treated versus control group at 62.5 mg/kg; type: functional
[7] = Antitumor activity against human MV-522 cells in xenograft model assessed as difference between median time to endpoint time of treated versus control group at 62.5 mg/kg; type: functional
MX1 = assay: Antitumor activity against human MX1 cells in xenograft model assessed as difference between median time to endpoint time of treated versus control group at 125 mg/kg; type: functional
MCF7 = assay: Antitumor activity against human MCF7 cells in xenograft model assessed as tumor growth delay at 125 mg/kg relative to control; type: functional

Sequence of Centromere-associated protein E (Mus musculus, UniProt Q6RT24) (Q6RT24 whole entry, the tested form may be a part): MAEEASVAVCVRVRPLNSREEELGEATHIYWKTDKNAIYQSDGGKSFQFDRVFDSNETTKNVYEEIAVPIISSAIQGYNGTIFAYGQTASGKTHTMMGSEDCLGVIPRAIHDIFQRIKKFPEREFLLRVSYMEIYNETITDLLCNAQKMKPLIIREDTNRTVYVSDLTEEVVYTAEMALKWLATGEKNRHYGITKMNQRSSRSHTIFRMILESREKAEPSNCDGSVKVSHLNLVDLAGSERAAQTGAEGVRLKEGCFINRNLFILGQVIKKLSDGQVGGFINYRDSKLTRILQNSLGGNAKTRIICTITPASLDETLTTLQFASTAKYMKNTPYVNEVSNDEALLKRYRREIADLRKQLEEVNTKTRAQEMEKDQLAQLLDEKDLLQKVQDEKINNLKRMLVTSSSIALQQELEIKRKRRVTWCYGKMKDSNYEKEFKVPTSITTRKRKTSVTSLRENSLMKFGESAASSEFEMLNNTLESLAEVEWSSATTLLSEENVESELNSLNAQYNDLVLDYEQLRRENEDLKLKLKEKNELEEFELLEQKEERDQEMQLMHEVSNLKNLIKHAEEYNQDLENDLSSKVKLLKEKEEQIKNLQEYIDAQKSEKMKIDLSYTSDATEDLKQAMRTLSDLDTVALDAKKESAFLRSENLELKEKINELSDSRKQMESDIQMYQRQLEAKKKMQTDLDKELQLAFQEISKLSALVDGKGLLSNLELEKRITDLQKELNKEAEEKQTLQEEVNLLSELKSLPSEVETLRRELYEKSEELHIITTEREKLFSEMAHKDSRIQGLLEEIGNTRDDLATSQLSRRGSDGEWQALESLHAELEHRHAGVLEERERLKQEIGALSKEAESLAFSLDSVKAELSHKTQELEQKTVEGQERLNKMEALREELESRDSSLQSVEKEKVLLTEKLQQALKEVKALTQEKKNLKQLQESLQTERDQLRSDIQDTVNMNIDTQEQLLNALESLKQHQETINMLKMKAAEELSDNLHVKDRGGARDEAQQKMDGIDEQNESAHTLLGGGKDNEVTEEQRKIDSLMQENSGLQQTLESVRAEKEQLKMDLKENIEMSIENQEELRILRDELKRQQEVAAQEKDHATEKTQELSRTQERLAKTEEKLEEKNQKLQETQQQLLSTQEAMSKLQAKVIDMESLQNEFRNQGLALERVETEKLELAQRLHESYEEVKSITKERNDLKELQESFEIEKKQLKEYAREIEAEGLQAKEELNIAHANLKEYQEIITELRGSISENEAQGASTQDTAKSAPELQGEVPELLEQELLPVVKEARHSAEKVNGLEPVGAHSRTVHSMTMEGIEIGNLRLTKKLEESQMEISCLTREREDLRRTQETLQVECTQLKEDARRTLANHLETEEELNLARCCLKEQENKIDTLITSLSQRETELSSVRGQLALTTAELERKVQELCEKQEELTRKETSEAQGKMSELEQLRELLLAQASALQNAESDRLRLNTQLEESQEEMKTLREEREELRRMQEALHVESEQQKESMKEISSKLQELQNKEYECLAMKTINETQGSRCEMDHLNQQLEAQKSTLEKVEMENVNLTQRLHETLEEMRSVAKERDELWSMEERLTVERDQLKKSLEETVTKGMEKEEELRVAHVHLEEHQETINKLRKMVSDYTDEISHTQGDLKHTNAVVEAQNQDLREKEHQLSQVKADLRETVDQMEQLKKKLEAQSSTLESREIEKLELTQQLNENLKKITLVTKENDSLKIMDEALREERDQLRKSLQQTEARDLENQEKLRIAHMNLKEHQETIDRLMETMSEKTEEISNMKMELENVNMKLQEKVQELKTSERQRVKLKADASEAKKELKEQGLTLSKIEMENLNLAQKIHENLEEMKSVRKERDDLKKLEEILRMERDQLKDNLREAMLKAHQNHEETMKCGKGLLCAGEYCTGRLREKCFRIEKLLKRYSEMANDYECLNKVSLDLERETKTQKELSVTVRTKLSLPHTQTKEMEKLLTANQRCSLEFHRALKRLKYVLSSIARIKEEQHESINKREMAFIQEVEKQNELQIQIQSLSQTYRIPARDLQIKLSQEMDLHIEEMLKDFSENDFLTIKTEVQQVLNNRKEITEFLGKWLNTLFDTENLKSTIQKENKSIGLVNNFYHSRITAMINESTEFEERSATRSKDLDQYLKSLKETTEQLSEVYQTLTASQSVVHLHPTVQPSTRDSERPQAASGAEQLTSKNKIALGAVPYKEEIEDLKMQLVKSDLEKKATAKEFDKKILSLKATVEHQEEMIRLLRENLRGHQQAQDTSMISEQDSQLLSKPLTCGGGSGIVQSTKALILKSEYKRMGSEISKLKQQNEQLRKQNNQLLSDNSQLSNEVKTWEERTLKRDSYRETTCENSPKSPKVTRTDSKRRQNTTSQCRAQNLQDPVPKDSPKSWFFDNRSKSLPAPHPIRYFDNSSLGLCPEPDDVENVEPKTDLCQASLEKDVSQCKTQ

- Ki [1]: 67 nM
- Ki [2]: 3.2 nM
- GI50 (K562): 25 nM
- GI50 (MIA PaCa-2): 23 nM
- GI50 (NCI-H295R): 298 nM
- GI50 (SK-LMS-1): 30 nM
- GI50 (SW780): 30 nM
- GI50 (U2OS): 45 nM
Structure (SMILES): CC(C)Oc1ccc(C(=O)N[C@H](CNC(=O)CN(C)C)Cc2ccc(-c3cn4cccc([C@H](C)O)c4n3)cc2)cc1Cl [GSK-923295A]
- GI50 (BE(2)-C): 93 nM
- GI50 (DB): 21 nM
- GI50 (HMCB cell line [3]): 25 nM
- GI50 (NCI/ADR-RES): 3960 nM
- GI50 [4]: 25 nM
- GI50 (OV-90): 61 nM
- Activity (A2780): 1.62
- Activity (A498): 1.11
- Activity (AGS): 2.95
- Activity (BPH-1): 2.08
- Activity (BV-173): 2.16
- Activity (C-4-II): 2.42
- Activity (DoTc2-4510): 2.17
- Activity (HCT-15): 4.01
- Activity (HMCB cell line [5]): 2.92
- Activity (HT-1080): 3.05
- Activity (IGROV-1): 2.69
- Activity [6]: 2.02
- Activity (MDA-MB-175-VII): 1.15
- Activity (NCI-H2170): 1.69
- Activity (NCI-H630): 2.04
- Activity (RPMI-2650): 3
- Activity (RXF 393): 1.2
- Activity (SK-N-DZ): 1.81
- Activity (SW1088): 2.55
- Activity (THP-1): 1.38
- Activity (UACC-62): 2.12
- Time (HCT-116): -2.8 days
- Time [7]: 12.5 days
- Time (MX1): 6.9 days
- Activity (MCF7): 58%
